Assay results reported in ChEMBL document CHEMBL4382264, “Melanogenesis-Inhibitory and Cytotoxic Activities of Triterpene Glycoside Constituents from the Bark of Albizia procera” (J Nat Prod, 2018).

Legend:
[1] = Selectivity index, ratio of IC50 for human […] cells to IC50 for human A549 cells
How it was run: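 Selectivity index equals the IC50 against WI38 normal cells divided by the IC50 against A549 cells.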

[2] = system: HL-60; assay: Cytotoxicity against human HL60 cells assessed as reduction in cell viability after 48 hrs by MTT assay; format: functional, cell-based; conditions: HL-60, 48 h
How it was run: (§1)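 Cells exposed to compounds from 1 × 10−4 to 1 × 10−6 M for 48 h. Viability read by MTT. IC50 derived from five concentrations, each run in triplicate.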

[3] = system: B16-F10; assay: Inhibition of alpha-MSH-stimulated melanogenesis in mouse B16F10 cells assessed as melanin content at 10 uM measured after 48 hrs relative to control; format: functional; design: scale not given: the % may be the effect or the level left
How it was run: (§2)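 B16F10 cells treated with test sample plus 0.10 μM α-MSH for 48 h. Melanin solubilized in 2 N NaOH–10% DMSO and read at 405 nm. Expressed as % of DMSO-treated cells (DMSO 2 μL·mL−1). Mean ± SD, n = 3.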

[4] = system: B16-F10; assay: Inhibition of alpha-MSH-stimulated melanogenesis in mouse B16F10 cells assessed as melanin content at 100 uM measured after 48 hrs relative to control; format: functional; design: scale not given: the % may be the effect or the level left; how it was run: as §2
[5] = system: SK-BR-3; assay: Cytotoxicity against human SKBR3 cells assessed as reduction in cell viability after 48 hrs by MTT assay; format: functional, cell-based; conditions: SK-BR-3, 48 h; how it was run: as §1
[6] = system: B16-F10; assay: Selectivity index, ratio of compound effect for cytotoxicity against non-stimulated mouse B16F10 cells assessed as cell viability at 10 uM to compound effect for inhibition of alpha-MSH-stimulated melanogenesis in mouse B16F10 cells assessed as melanin content at 10 uM
[7] = system: A549; assay: Cytotoxicity against human A549 cells assessed as reduction in cell viability after 48 hrs by MTT assay; format: functional, cell-based; conditions: A549, 48 h; how it was run: as §1
[8] = system: WI-38; assay: Cytotoxicity against human WI38 cells assessed as reduction in cell viability after 48 hrs by MTT assay; format: cell-based; conditions: WI-38, 48 h; how it was run: as §1
[9] = system: AZ-521 cell line; assay: Cytotoxicity against human AZ-521 cells assessed as reduction in cell viability after 48 hrs by MTT assay; format: functional, cell-based; conditions: AZ-521, 48 h; how it was run: as §1
[10] = Cytotoxicity against non-stimulated mouse B16F10 cells assessed as cell viability at 100 uM relative to control; format: cell-based, B16-F10; conditions: read-out: Activity
How it was run: (§3)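 B16 melanoma cells tested for viability at 10 or 100 μM. Absorbance read at 570 nm (test) minus 630 nm (reference). Expressed as % of DMSO control (DMSO 2 μL·mL−1). Mean ± SD, n = 3.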

[11] = Cytotoxicity against non-stimulated mouse B16F10 cells assessed as cell viability at 10 uM relative to control; format: cell-based, B16-F10; conditions: read-out: Activity; how it was run: as §3
[12] = system: B16-F10; assay: Selectivity index, ratio of compound effect for cytotoxicity against non-stimulated mouse B16F10 cells assessed as cell viability at 100 uM to compound effect for inhibition of alpha-MSH-stimulated melanogenesis in mouse B16F10 cells assessed as melanin content at 100 uM

Row | SMILES | Ratio IC50 [1] | IC50 [2] [nM] | Activity [3] [%] | Activity [4] [%] | IC50 [5] [nM] | Ratio [6] | IC50 [7] [nM] | IC50 [8] [nM] | IC50 [9] [nM] | viability at 100 µM [10] [%] | viability at 10 µM [11] [%] | Ratio [12]
1 | C=C[C@@](C)(O)CC/C=C(\C)C(=O)O[C@H]1[C@H](O)[C@@H](O)[C@H](O[C@](C)(C=C)CCCC(C)C(=O)O[C@H]2C[C@]3(C(=O)O[C@@H]4O[C@H](CO)[C@@H](O)[C@H](O)[C@H]4O[C@@H]4O[C@@H](C)[C@H](O[C@@H]5O[C@@H](CO)[C@H](O)[C@H]5O)[C@@H](O[C@@H]5O[C@H](CO)[C@@H](O)[C@H](O)[C@H]5O)[C@H]4O)CC[C@]4(C)C(=CC[C@@H]5[C@@]6(C)CC[C@H](O[C@@H]7O[C@H](CO[C@@H]8OC[C@H](O)[C@H](O)[C@H]8O[C@@H]8OC[C@@H](O)[C@H](O)[C@H]8O)[C@@H](O)[C@H](O)[C@H]7O[C@@H]7O[C@H](CO)[C@@H](O)[C@H](O)[C@H]7O)C(C)(C)[C@@H]6CC[C@]54C)[C@@H]3CC2(C)C)O[C@@H]1C (stereo not given in full) | 3.4 | 500 | 89.2 | 75.2 | 1100 | 0.81 | 660 | 2200 | 400 | 102 | 110 | 0.74
2 | OC[C@H]1O[C@@H](Oc2ccc(O)cc2)[C@H](O)[C@@H](O)[C@@H]1O [ARBUTIN] | – | – | 92.7 | 81.5 | – | 0.91 | – | – | – | 101 | 102 | 0.81
3 | C=C[C@@](C)(O)CC/C=C(\C)C(=O)O[C@H]1[C@H](O)[C@@H](O)[C@H](O[C@](C)(C=C)CCCC(C)C(=O)O[C@H]2C[C@]3(C(=O)O[C@@H]4O[C@H](CO)[C@@H](O)[C@H](O)[C@H]4O[C@@H]4O[C@@H](C)[C@H](O[C@@H]5O[C@@H](CO)[C@H](O)[C@H]5O)[C@@H](O[C@@H]5O[C@H](CO)[C@@H](O)[C@H](O)[C@H]5O)[C@H]4O)CC[C@]4(C)C(=CC[C@@H]5[C@@]6(C)CC[C@H](O[C@@H]7O[C@H](CO[C@@H]8O[C@H](C)[C@H](O)[C@H](O)[C@H]8O[C@@H]8OC[C@@H](O)[C@H](O)[C@H]8O)[C@@H](O)[C@H](O)[C@H]7O)C(C)(C)[C@@H]6CC[C@]54C)[C@@H]3CC2(C)C)O[C@@H]1C (stereo not given in full) | 1.8 | 900 | 74.3 | 42.5 | 400 | 0.69 | 1300 | 2500 | 1700 | 102 | 107 | 0.42
